pIC50: −log10 of the molar value. Where “and” joins values, the source holds several entries; their conditions need not be identical. Equal values may be shown once.
Columns and labels:
MT4 [1] = assay: Effect of Erythro-9-(2-Hydroxy-3-nonyl) adenine (EHNA) on the Anti-HIV activity in MT-4 cells; assay type: functional, cell-based, Homo sapiens
Summary of the method: (§1)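 Anti-HIV-1 assay in MT4 cells infected with 100-fold TCID50 HTLV-IIIB over 5 days, run with EHNA or coformycin at 0.1 or 1.0 μM to block deaminase; control wells received PBS in their place. IC50 determined; triplicates, at least five runs.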

MT4 [2] = assay: Effect of Phosphate buffered saline on the Anti-HIV activity in MT-4 cells; assay type: functional, cell-based; details: Homo sapiens; summary of the method: as §1
MT4 [3] = assay: Anti-Human immunodeficiency virus activity against MT-4 cells; assay type: functional, cell-based
Summary of the method: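 MT4 cells infected with HTLV-IIIB at 100-fold TCID50 (100-fold the virus stock concentration giving 50% growth inhibition), compound present for 5 days. IC50 from cell growth protection. Each compound run in triplicate at least five times.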

L cells [4] = assay: Percentage of L cell growth at 100 uM nucleosides after 4 days.; assay type: functional, Mus musculus, L929
Summary of the method: (§2)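 Human sternal marrow D-98 cells or mouse connective tissue L cells exposed to 100 μM nucleoside for 4 days. Growth expressed as % of untreated control, which underwent at least three doublings.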

[5] = Percentage of D98 cell growth at 100 uM nucleosides after 4 days.; assay type: functional, Homo sapiens; summary of the method: as §2
MT4 [6] = assay: Percentage of MT-4 cell growth was calculated at 100 uM nucleosides after 5 days.; assay type: functional, Homo sapiens
Summary of the method: (§3)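 MT4 cells exposed to 100 μM nucleoside for 5 days, growth given as % of untreated control, which underwent at least three doublings.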

MT4 [7] = assay: Effect of Coformycin on the Anti-HIV activity in MT-4 cells; assay type: functional, cell-based; details: Homo sapiens; summary of the method: as §1
[8] = (§4) Percentage of control cell growth was calculated at 100 uM nucleosides after 4 days; assay type: functional, Homo sapiens; summary of the method: as §2
L cells [9] = assay: as §4; assay type: functional, Mus musculus, L929; summary of the method: as §2
MT4 [10] = assay: Percentage of control cell growth was calculated at 100 uM nucleosides after 5 days; assay type: functional, Homo sapiens; summary of the method: as §3
MT4 [11] = assay: Effect of Erythro-9-(2-Hydroxy-3-nonyl) adenine (EHNA) on the Anti-HIV activity in MT-4 cells at 1.0 uM; assay type: functional, cell-based; details: Homo sapiens; summary of the method: as §1
MT4 [12] = assay: Effect of Coformycin on the Anti-HIV activity in MT-4 cells at 1.0 uM; assay type: functional, cell-based; details: Homo sapiens; summary of the method: as §1
MT4 [13] = assay: Effect of Erythro-9-(2-Hydroxy-3-nonyl) adenine (EHNA) on the Anti-HIV activity in MT-4 cells at 0.10 uM; assay type: functional, cell-based; details: Homo sapiens; summary of the method: as §1
MT4 [14] = assay: Effect of Coformycin on the Anti-HIV activity in MT-4 cells at 0.10 uM; assay type: functional, cell-based; details: Homo sapiens; summary of the method: as §1

Compound | pIC50 (MT4 [3]) | Control (L cells [4]) [%] | Control [5] [%] | Control (MT4 [6]) [%] | also measured
CCCCOc1ncnc2c1ncn2C1CCC(CO)O1 (stereo not given) | 4.15 | 68 | 85 | 100 | pIC50 (MT4 [1]; mt4): 4.59 and 4.15; pIC50 (MT4 [2]): 4.42; pIC50 (MT4 [7]): < 3.70
CCCC(C)Oc1ncnc2c1ncn2C1CCC(CO)O1 (stereo not given) | 4.10 | 67 | 81 | 100 | –
CCCCCCCCCOc1ncnc2c1ncn2C1CCC(CO)O1 (stereo not given) | < 5.30 | – | – | – | Control [8]: 27%; Control (L cells [9]): 23%
C/C=C/COc1ncnc2c1ncn2C1CCC(CO)O1 (stereo not given) | 4.23 | 58 | 35 | 100 | pIC50 (MT4 [1]; Homo sapiens, MT4): 4.30; pIC50 (MT4 [1]; mt4): 4.10; pIC50 (MT4 [2]): 4.15; pIC50 (MT4 [7]): < 3.70
CCCCCCCOc1ncnc2c1ncn2C1CCC(CO)O1 (stereo not given) | 4.60 | – | – | – | Control [8]: 47%; Control (L cells [9]): 34%
CC(C)Oc1ncnc2c1ncn2C1CCC(CO)O1 (stereo not given) | 4.00 | 72 | 74 | 100 | –
CCOc1ncnc2c1ncn2C1CCC(CO)O1 (stereo not given) | < 4.00 | 90 | 82 | 100 | –
CCCCCCOc1ncnc2c1ncn2C1CCC(CO)O1 (stereo not given) | 4.74 | 42 | 54 | 100 | pIC50 (MT4 [1]): 4.60 and 4.22; pIC50 (MT4 [2]): 4.62; pIC50 (MT4 [7]): < 3.70
CCCOc1ncnc2c1ncn2C1CCC(CO)O1 (stereo not given) | < 4.00 | 87 | 87 | 100 | –
OCC1CCC(n2cnc3c(OCC(F)(F)F)ncnc32)O1 (stereo not given) | < 4.00 | 82 | 82 | 100 | –
CCCCCOc1ncnc2c1ncn2C1CCC(CO)O1 (stereo not given) | 4.30 | 48 | 60 | 100 | –
CCCCCCCCOc1ncnc2c1ncn2C1CCC(CO)O1 (stereo not given) | < 4.49 | – | – | – | Control [8]: 29%; Control (L cells [9]): 28%
C=CCOc1ncnc2c1ncn2C1CCC(CO)O1 (stereo not given) | 4.01 | 70 | 68 | 100 | –
COc1ncnc2c1ncn2C1CCC(CO)O1 (stereo not given) | < 4.00 | 96 | 97 | 100 | –
CCCCCCCCCCOc1ncnc2c1ncn2C1CCC(CO)O1 (stereo not given) | < 5.30 | – | – | – | Control (MT4 [10]): 20%; Control [8]: <1%; Control (L cells [9]): 6%
CCC(CC)Oc1ncnc2c1ncn2C1CCC(CO)O1 (stereo not given) | < 4.00 | 68 | 60 | 100 | –
OCC1CCC(n2cnc3c(OCCF)ncnc32)O1 (stereo not given) | < 4.00 | 100 | 76 | 100 | –
CC[C@@H](C)Oc1ncnc2c1ncn2[C@H]1CC[C@@H](CO)O1 | < 4.00 | 81 | 81 | 100 | –
CCC(C)Oc1ncnc2c1ncn2[C@H]1CC[C@@H](CO)O1 (stereo not given in full) | < 4.00 | 77 | 77 | 100 | –
CC(C)COc1ncnc2c1ncn2C1CCC(CO)O1 (stereo not given) | 4.28 | 98 | 98 | 100 | –
CC[C@H](C)Oc1ncnc2c1ncn2[C@H]1CC[C@@H](CO)O1 | 4.10 | 85 | 81 | 100 | –
O=c1[nH]cnc2c1ncn2[C@H]1CC[C@@H](CO)O1 [DIDANOSINE] | 4.64 | 100 | 97 | 100 | pIC50 (MT4 [2]): 4.52; pIC50 (MT4 [11]): 4.51; pIC50 (MT4 [12]): 4.41; pIC50 (MT4 [13]): 4.52; pIC50 (MT4 [14]): 4.55
